Activity calls are given as the source filed them. The rule behind the calls is not given here.
Experiments:
[1] = system: Mus musculus; assay: Antiinflammatory activity against trinitrobenzenesulfonic acid-induced colitis in human PXR expressing transgenic C57/BL6 mouse assessed as decrease in evidence of mucosal hemorrhage in colon at 10 mg/kg, ip administered on day 1 after TNBS challenge measured after 5 days; assay type: functional, organism-based; parameters: dose 10 mg/kg; settings: C57Bl/6
In short: (§1)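 Therapeutic protocol in male hPXR mice. Colitis was induced with intrarectal TNBS 0.5 mg/mouse in 50% ethanol after a 16 h fast and light ketamine/xylazine anaesthesia. Drug at 10 mg/kg was given once daily from day 1 after TNBS. Mice were sacrificed 5 days after TNBS; n = 4–6 per group.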

[2] = system: Mus musculus; assay: Antiinflammatory activity against trinitrobenzenesulfonic acid-induced colitis in human PXR expressing transgenic C57/BL6 mouse assessed as decrease in thickening of colon wall at 10 mg/kg, ip administered on day 1 after TNBS challenge measured after 5 days by microscopically; assay type: functional, organism-based; parameters: dose 10 mg/kg; settings: C57Bl/6; in short: as §1
[3] = system: Mus musculus; assay: Antiinflammatory activity against trinitrobenzenesulfonic acid-induced colitis in human PXR expressing transgenic C57/BL6 mouse assessed as decrease in edema of colon at 10 mg/kg, ip qd administered 3 days before TNBS challenge measured after 7 days; assay type: functional, organism-based; parameters: dose 10 mg/kg; settings: C57Bl/6
In short: (§2)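 Male hPXR mice (human PXR on mouse PXR-null background). Fasted 16 h and lightly anaesthetised with ketamine/xylazine, then given TNBS 0.5 mg/mouse in 50% ethanol intrarectally in 150 μL. Drug was dissolved in DMSO, diluted in 1% methylcellulose and given i.p. once daily for 3 days before TNBS. Vehicle controls received methylcellulose. Mice were sacrificed 4 days after TNBS; n = 6–7 per group.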

[4] = system: Mus musculus; assay: Antiinflammatory activity against trinitrobenzenesulfonic acid-induced colitis in human PXR expressing transgenic C57/BL6 mouse assessed as decrease in thickness of colon at 10 mg/kg, ip administered on day 1 after TNBS challenge measured after 5 days; assay type: functional, organism-based; parameters: dose 10 mg/kg; settings: C57Bl/6; in short: as §1
[5] = system: Mus musculus; assay: Antiinflammatory activity against trinitrobenzenesulfonic acid-induced colitis in human PXR expressing transgenic C57/BL6 mouse assessed as decrease in weight loss at 10 mg/kg, ip administered on day 1 after TNBS challenge measured after 5 days; assay type: functional, organism-based; parameters: dose 10 mg/kg; settings: C57Bl/6; in short: as §1
[6] = system: Mus musculus; assay: Antiinflammatory activity against trinitrobenzenesulfonic acid-induced colitis in human PXR expressing transgenic C57/BL6 mouse assessed as decrease in vascular density in colon at 10 mg/kg, ip administered on day 1 after TNBS challenge measured after 5 days by microscopically; settings: C57Bl/6
[7] = system: Mus musculus; assay: Antiinflammatory activity against trinitrobenzenesulfonic acid-induced colitis in human PXR expressing transgenic C57/BL6 mouse assessed as decrease in goblet cells in colon at 10 mg/kg, ip administered on day 1 after TNBS challenge measured after 5 days by microscopically; assay type: functional, organism-based; parameters: dose 10 mg/kg; settings: C57Bl/6; in short: as §1
[8] = system: Mus musculus; assay: Antiinflammatory activity against trinitrobenzenesulfonic acid-induced colitis in human PXR expressing transgenic C57/BL6 mouse assessed as decrease in evidence of mucosal hemorrhage in colon at 10 mg/kg, ip qd administered 3 days before TNBS challenge measured after 7 days; assay type: functional, organism-based; parameters: dose 10 mg/kg; settings: C57Bl/6; in short: as §2
[9] = system: Mus musculus; assay: (§3) Antiinflammatory activity against trinitrobenzenesulfonic acid-induced colitis in human PXR expressing transgenic C57/BL6 mouse assessed as decrease in appearance of epithelial erosions in colon at 10 mg/kg, ip qd administered 3 days before TNBS challenge measured after 7 days by haematoxylin/eosin staining; assay type: functional, organism-based; parameters: dose 10 mg/kg; settings: C57Bl/6; in short: as §2
[10] = system: Mus musculus; assay: Antiinflammatory activity against trinitrobenzenesulfonic acid-induced colitis in human PXR expressing transgenic C57/BL6 mouse assessed as decrease in INF-gamma protein level in colon at 10 mg/kg, ip qd after 5 days; assay type: functional, organism-based; parameters: dose 10 mg/kg; settings: C57Bl/6
[11] = system: Mus musculus; assay: Antiinflammatory activity against trinitrobenzenesulfonic acid-induced colitis in human PXR expressing transgenic C57/BL6 mouse assessed as decrease in MIP-1alpha protein level in colon at 10 mg/kg, ip qd after 5 days; assay type: functional, organism-based; parameters: dose 10 mg/kg; settings: C57Bl/6
[12] = system: Mus musculus; assay: as §3, with “submucosal edema” for “epithelial erosions”; assay type: functional, organism-based; parameters: dose 10 mg/kg; settings: C57Bl/6; in short: as §2
[13] = system: Mus musculus; assay: Antiinflammatory activity against trinitrobenzenesulfonic acid-induced colitis in human PXR expressing transgenic C57/BL6 mouse assessed as induction of CYP3A11 mRNA expression in colon at 10 mg/kg, ip qd after 5 days by quantitative RT-PCR; assay type: functional, organism-based; parameters: dose 10 mg/kg; settings: C57Bl/6; in short: as §2
[14] = system: Mus musculus; assay: Antiinflammatory activity against trinitrobenzenesulfonic acid-induced colitis in human PXR expressing transgenic C57/BL6 mouse assessed as decrease in weight loss at 10 mg/kg, ip qd administered 3 days before TNBS challenge measured after 7 days; assay type: functional, organism-based; parameters: dose 10 mg/kg; settings: C57Bl/6; in short: as §2
[15] = system: Mus musculus; assay: Antiinflammatory activity against trinitrobenzenesulfonic acid-induced colitis in human PXR expressing transgenic C57/BL6 mouse assessed as decrease in cellular infiltrate in colon at 10 mg/kg, ip qd administered 3 days before TNBS challenge measured after 7 days; assay type: functional, organism-based; parameters: dose 10 mg/kg; settings: C57Bl/6; in short: as §2
[16] = system: Mus musculus; assay: Antiinflammatory activity against trinitrobenzenesulfonic acid-induced colitis in human PXR expressing transgenic C57/BL6 mouse assessed as decrease in presence of indurations in colon at 10 mg/kg, ip administered on day 1 after TNBS challenge measured after 5 days; assay type: functional, organism-based; parameters: dose 10 mg/kg; settings: C57Bl/6; in short: as §1
[17] = system: Mus musculus; assay: Antiinflammatory activity against trinitrobenzenesulfonic acid-induced colitis in human PXR expressing transgenic C57/BL6 mouse assessed as decrease in leukocyte infiltration in colon at 10 mg/kg, ip administered on day 1 after TNBS challenge measured after 5 days by microscopically; assay type: functional, organism-based; parameters: dose 10 mg/kg; settings: C57Bl/6; in short: as §1
[18] = system: Mus musculus; assay: Antiinflammatory activity against trinitrobenzenesulfonic acid-induced colitis in human PXR expressing transgenic C57/BL6 mouse assessed as increase in TGF-beta1 protein level in colon at 10 mg/kg, ip qd after 5 days; settings: C57Bl/6
[19] = system: Mus musculus; assay: Antiinflammatory activity against trinitrobenzenesulfonic acid-induced colitis in human PXR expressing transgenic C57/BL6 mouse assessed as decrease in thickness of colon at 10 mg/kg, ip qd administered 3 days before TNBS challenge measured after 7 days; assay type: functional, organism-based; parameters: dose 10 mg/kg; settings: C57Bl/6; in short: as §2
[20] = system: Mus musculus; assay: Antiinflammatory activity against trinitrobenzenesulfonic acid-induced colitis in human PXR expressing transgenic C57/BL6 mouse assessed as decrease in microscopic colon damage at 10 mg/kg, ip qd administered 3 days before TNBS challenge measured after 7 days; assay type: functional, organism-based; parameters: dose 10 mg/kg; settings: C57Bl/6; in short: as §2
[21] = target: T1, Nuclear receptor subfamily 1 group I member 2 (Homo sapiens, UniProt O75469); assay: Transactivation of human PXR expressed in HepG2 cells after 18 hrs by luciferase reporter gene assay; assay type: cell-based
T1 sequence (O75469 whole entry): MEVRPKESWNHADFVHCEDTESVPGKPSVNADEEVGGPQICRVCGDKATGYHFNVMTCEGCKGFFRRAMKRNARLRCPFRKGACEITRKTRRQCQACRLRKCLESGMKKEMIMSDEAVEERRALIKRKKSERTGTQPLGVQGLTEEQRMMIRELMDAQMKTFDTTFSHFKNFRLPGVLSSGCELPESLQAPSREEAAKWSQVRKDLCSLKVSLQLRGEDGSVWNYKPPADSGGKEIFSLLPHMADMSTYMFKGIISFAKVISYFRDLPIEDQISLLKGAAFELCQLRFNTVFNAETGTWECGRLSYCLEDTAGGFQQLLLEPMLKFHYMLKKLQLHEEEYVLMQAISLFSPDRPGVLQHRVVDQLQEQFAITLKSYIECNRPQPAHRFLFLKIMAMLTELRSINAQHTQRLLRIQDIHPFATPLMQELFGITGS
In short: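 HepG2 cells were transiently transfected with pSG5-PXR, pSG5-RXR, pCMV-βgal and a CYP3A4-promoter luciferase reporter. 48 h after transfection, cells were stimulated for 18 h at 0.1, 1 and 10 μM. Luciferase was normalised to β-galactosidase; n = 4. Relative EC50 from n = 3.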

## C[C@H](CCCOS(=O)(=O)O)[C@H]1CC[C@H]2[C@@H]3CC[C@H]4C[C@H](OS(=O)(=O)O)[C@@H](OS(=O)(=O)O)C[C@]4(C)[C@H]3CC[C@]12C [SOLOMONSTEROL A]
[1]
  Activity: Active
[2]
  Activity: Active
[3]
  Activity: Active
[4]
  Activity: Active
[5]
  Activity: Active
[6]
  Activity: Active
[7]
  Activity: Active
[8]
  Activity: Active
[9]
  Activity: Active
[10]
  Activity: Active
[11]
  Activity: Active
[12]
  Activity: Active
[13]
  Activity: Active
[14]
  Activity: Active
[15]
  Activity: Active
[16]
  Activity: Active
[17]
  Activity: Active
[18]
  Activity: Active
[19]
  Activity: Active
[20]
  Activity: Active
[21]
  EC50: 5.2 µM
